Assay results taken from PMC4096895 (Organic & biomolecular chemistry, 2014).
Blank lines part the entries; values can stand above or below the compound they belong to.

Columns and labels:
Amidine stability assay = assay type: physicochemical
Outline: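 Test compound kept as a 0.168 M stock in nanopure water at ambient temperature, and aliquots were diluted into the incubation buffer. Samples were flash-frozen in liquid nitrogen and stored at −18°C until analysis. Quantification was by HPLC on a carbohydrate Na+ (8%) column at 80°C, with nanopure water as eluent at 0.4 mL/min and light-scattering detection.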

[1] = target: β-galactosidase (A. oryzae) (Aspergillus oryzae, UniProt Q2UCU3); test: Assay for the inhibited enzymatic substrate hydrolysis; assay type: biochemical; settings: 50 mM acetate buffer pH 5.0, 30 °C
[2] = test system: β-galactosidase (A. oryzae); test: Assay for enzymatic substrate hydrolysis; assay type: biochemical, Aspergillus oryzae; settings: 50 mM acetate buffer pH 5.0, 30 °C, no inhibitor
[3] = Water solubility under the kinetic assay conditions; assay type: physicochemical; settings: under the used assay condition (50 mM acetate buffer pH 5)

Chain of β-galactosidase (A. oryzae) (Aspergillus oryzae, UniProt Q2UCU3) (Q2UCU3 19-1005): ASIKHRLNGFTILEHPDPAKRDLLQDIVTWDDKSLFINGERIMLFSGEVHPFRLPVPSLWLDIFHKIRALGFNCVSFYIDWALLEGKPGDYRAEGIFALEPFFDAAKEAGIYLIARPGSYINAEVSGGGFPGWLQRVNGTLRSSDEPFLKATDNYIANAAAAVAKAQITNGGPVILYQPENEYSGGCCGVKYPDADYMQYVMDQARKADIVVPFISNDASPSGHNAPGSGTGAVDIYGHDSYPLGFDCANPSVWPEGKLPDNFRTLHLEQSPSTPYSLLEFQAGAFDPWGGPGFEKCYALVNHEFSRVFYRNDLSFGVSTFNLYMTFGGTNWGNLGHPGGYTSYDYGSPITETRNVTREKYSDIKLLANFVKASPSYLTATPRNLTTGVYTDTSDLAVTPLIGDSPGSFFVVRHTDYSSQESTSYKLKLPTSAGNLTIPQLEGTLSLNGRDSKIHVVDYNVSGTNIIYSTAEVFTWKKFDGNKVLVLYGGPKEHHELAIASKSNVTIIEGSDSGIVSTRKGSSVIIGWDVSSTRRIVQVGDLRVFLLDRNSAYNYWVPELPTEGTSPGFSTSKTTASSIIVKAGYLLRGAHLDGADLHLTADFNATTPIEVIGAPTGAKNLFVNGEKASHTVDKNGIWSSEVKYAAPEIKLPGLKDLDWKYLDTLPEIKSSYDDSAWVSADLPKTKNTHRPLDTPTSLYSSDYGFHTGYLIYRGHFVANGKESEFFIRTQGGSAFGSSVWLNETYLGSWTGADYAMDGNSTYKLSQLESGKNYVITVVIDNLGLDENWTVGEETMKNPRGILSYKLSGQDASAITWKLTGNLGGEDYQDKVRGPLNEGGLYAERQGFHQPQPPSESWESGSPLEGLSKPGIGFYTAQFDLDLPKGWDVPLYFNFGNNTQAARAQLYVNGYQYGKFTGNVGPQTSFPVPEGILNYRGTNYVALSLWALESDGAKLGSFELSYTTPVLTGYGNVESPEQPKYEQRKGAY

SMILES: Cc1ccc(CN=C2N[C@H](CO)[C@H](O)[C@H](O)[C@H]2O)cc1 [1d, p-methylbenzyl-D-galactonoamidine]
stability (Amidine stability assay; 5 mM CAPS buffer at pH 10.5 and 0°C, preliminary results): sufficient stability
stability (Amidine stability assay; 5 mM TAPS buffer at pH 9 and 10°C, preliminary results): sufficient stability
stability (Amidine stability assay; 50 mM CAPS buffer at pH 10.5 and 72°C): insufficient stability
stability (HPLC) (Amidine stability assay; acetate buffer at 30°C, same amount of time (3h)): no evidence for compound decomposition
time found stable (Amidine stability assay; nanopure water at 30, 50 or 72°C): ≥ 3 h
Ki ([1]; substrate 2a): 23.3 nM
Ki ([1]; substrate 2b): 14.1 nM
Ki ([1]; substrate 2c): 13.3 nM
Ki ([1]; substrate 2e): 16.5 nM
Ki ([1]; substrate 2f): 24.6 nM
Ki ([1]; substrate 2g): 55.7 nM
Ki ([1]; substrate 2i): 11.5 nM
Ki ([1]; substrate 2k): 8 nM
Ki ([1]; substrate 2h): 15.1 nM
Ki ([1]; substrate 2d): 11.6 nM

SMILES: OCC1NC(=NCc2cccc(F)c2)C(O)C(O)C1O [1f, 3-fluorobenzyl-D-galactonoamidine]
Ki ([1]; substrate 2a): 16.4 nM
Ki ([1]; substrate 2b): 22.3 nM
Ki ([1]; substrate 2c): 18.1 nM
Ki ([1]; substrate 2e): 14.2 nM
Ki ([1]; substrate 2f): 30.3 nM
Ki ([1]; substrate 2g): 58.1 nM
Ki ([1]; substrate 2i): 13.7 nM
Ki ([1]; substrate 2k): 20.3 nM
Ki ([1]; substrate 2h): 22.8 nM
Ki ([1]; substrate 2d): 13.3 nM

SMILES: O=[N+]([O-])c1ccccc1O[C@@H]1O[C@H](CO)[C@H](O)[C@H](O)[C@H]1O [2a, 2-nitrophenyl-β-D-galactopyranoside, reference compound]
Km [2]: 1270 µM
kcat [2]: 76.5 s⁻¹

SMILES: Cc1ccc(O[C@@H]2O[C@H](CO)[C@H](O)[C@H](O)[C@H]2O)c([N+](=O)[O-])c1 [2b, 4-Methyl-2-nitrophenyl-β-D-galactopyranoside]
Km [2]: 1490 µM
kcat [2]: 80.13 s⁻¹

SMILES: O=[N+]([O-])c1cc(F)ccc1O[C@@H]1O[C@H](CO)[C@H](O)[C@H](O)[C@H]1O [2c, 4-Fluoro-2-nitrophenyl-β-D-galactopyranoside]
Km [2]: 1240 µM
kcat [2]: 77.63 s⁻¹

SMILES: O=[N+]([O-])c1cc(Cl)ccc1O[C@@H]1O[C@H](CO)[C@H](O)[C@H](O)[C@H]1O [2d, 4-Chloro-2-nitrophenyl-β-D-galactopyranoside]
Km [2]: 960 µM
kcat [2]: 68.97 s⁻¹

SMILES: O=[N+]([O-])c1cc(Br)ccc1O[C@@H]1O[C@H](CO)[C@H](O)[C@H](O)[C@H]1O [2e, 4-Bromo-2-nitrophenyl-β-D-galactopyranoside]
Km [2]: 1100 µM
kcat [2]: 64.7 s⁻¹

SMILES: O=[N+]([O-])c1ccc(F)cc1O[C@@H]1O[C@H](CO)[C@H](O)[C@H](O)[C@H]1O [2f, 5-Fluoro-2-nitrophenyl-β-D-galactopyranoside]
Km [2]: 1780 µM
kcat [2]: 64.77 s⁻¹

SMILES: Cc1ccc([N+](=O)[O-])c(O[C@@H]2O[C@H](CO)[C@H](O)[C@H](O)[C@H]2O)c1 [2g, 5-Methyl-2-nitrophenyl-β-D-galactopyranoside]
Km [2]: 4270 µM
kcat [2]: 70.15 s⁻¹

SMILES: O=[N+]([O-])c1ccc(O[C@@H]2O[C@H](CO)[C@H](O)[C@H](O)[C@H]2O)cc1 [2h, 4-nitrophenyl-β-D-galactopyranoside, reference compound]
Km [2]: 840 µM
kcat [2]: 53.97 s⁻¹

SMILES: O=[N+]([O-])c1ccc(O[C@@H]2O[C@H](CO)[C@H](O)[C@H](O)[C@H]2O)c(F)c1 [2i, 2-Fluoro-4-nitrophenyl-β-D-galactopyranoside]
Km [2]: 920 µM
kcat [2]: 61.17 s⁻¹

SMILES: O=[N+]([O-])c1ccc(O[C@@H]2O[C@H](CO)[C@H](O)[C@H](O)[C@H]2O)c(Cl)c1 [2k, 2-Chloro-4-nitrophenyl-β-D-galactopyranoside]
Km [2]: 700 µM
kcat [2]: 39.68 s⁻¹

water solubility [3]: surprising low water solubility
SMILES: COc1ccc(O[C@@H]2O[C@H](CO)[C@H](O)[C@H](O)[C@H]2O)c([N+](=O)[O-])c1 [2p, 4-Methoxy-2-nitrophenyl-β-D-galactopyranoside]
